Activity calls are given as the source filed them. The calls are words filed in the database; no cut-off is given here. Peptide text beside a SMILES is read from it.
Tests used:
[1] = tested on: RAW264.7; experiment: Inhibition of LTA-induced TNFalpha production in mouse RAW264.7 cells 2 to 50 ug/ml after 6 hrs by ELISA; format: functional, cell-based
[2] = tested on: RAW264.7; experiment: Inhibition of LPS-induced IL-6 production in mouse RAW264.7 cells 2 to 50 ug/ml after 6 hrs by ELISA; format: functional, cell-based
[3] = Induction of IL-17alpha mRNA up-regulation in mouse BMDM at 20 ug/ml after 3 hrs by qRT-PCR analysis relative to control; format: functional
In short: (§1)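 Murine BMDMs stimulated with peptide, then target mRNA quantified by qRT-PCR. Expression normalized to GAPDH, with untreated cells set to 1.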

[4] = tested on: Mus musculus; experiment: Stimulation of innate immune response in Kunming mouse assessed as protection against drug-resistant Pseudomonas aeruginosa-induced mortality by measuring survival rate at 10 mg/kg, ip administered 5 hrs before bacterial infection measured up to 7 days; format: functional; conditions: route intraperitoneal
In short: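 Female Kunming mice (18−22 g) were dosed ip in sterile saline at 10 mg/kg, 5 h before ip challenge with clinical drug-resistant isolates: E. coli (n = 12), P. aeruginosa (n = 10) or S. aureus (n = 15). Survival was recorded for up to 7 days, with checks every 6 h and euthanasia by CO2 at the humane end point.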

[5] = tested on: RAW264.7; experiment: Inhibition of LPS-induced nitric oxide production in mouse RAW264.7 cells 2 to 50 ug/ml after 6 hrs by ELISA; format: functional, cell-based
[6] = Increase of IL-1Ra protein level in mouse BMDM at 10 ug/ml after 18 hrs by ELISA; format: functional
In short: (§2)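 Bone marrow-derived macrophages (RPMI 1640, 10% FCS, 20% L929-conditioned medium) stimulated with peptide for 18 h. Cytokines and chemokines in culture supernatant quantified by sandwich ELISA. Mean ± SD from three independent experiments, unpaired t test.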

[7] = tested on: BMDM; experiment: Increase of CXCL2 production in mouse BMDM after 6 hrs by ELISA in presence of KN-62; format: functional
[8] = Induction of IL-1beta mRNA up-regulation in mouse BMDM at 20 ug/ml after 3 hrs by qRT-PCR analysis relative to control; format: functional; in short: as §1
[9] = tested on: Mus musculus; experiment: Stimulation of innate immune response in Kunming mouse infected with Pseudomonas aeruginosa ATCC 27853 assessed as effect on TNFalpha production in peritoneal lavage at 10 mg/kg, ip after 5 hrs by ELISA; format: functional, organism-based; parameters: dose 10 mg/kg
[10] = tested on: BMDM; experiment: Induction of CXCL3 mRNA up-regulation in mouse BMDM at 20 ug/ml after 3 hrs by qRT-PCR analysis; format: functional; in short: as §1
[11] = tested on: Mus musculus; experiment: Stimulation of innate immune response in Kunming mouse assessed as increase of IL-10 level in peritoneal lavage at 10 mg/kg, ip after 5 hrs; format: functional, organism-based; parameters: dose 10 mg/kg
In short: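 Female Kunming mice (18−22 g) received a single ip injection of peptide at 10 mg/kg in sterile saline. Peritoneal lavage was collected in 2 mL of cold sterile saline 5 h later, and cytokines and chemokines were measured by ELISA. Data are mean ± SD from four mice, compared by unpaired t test.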

[12] = tested on: Mus musculus; experiment: Stimulation of innate immune response in Kunming mouse infected with Staphylococcus aureus ATCC 25923 assessed as reduction of bacterial burden in peritoneal lavage by measuring survival rate at 10 mg/kg, ip administered 5 hrs before bacterial infection measured up to 7 days; format: functional, organism-based; parameters: dose 10 mg/kg
In short: (§3)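 Peptide at 10 mg/kg ip was given 5 h before ip challenge with E. coli 25922 (2.5 × 10^8 CFU), P. aeruginosa 27853 (8 × 10^7 CFU) or S. aureus 25923 (2 × 10^8 CFU) per mouse. Viable bacteria were counted in peritoneal lavage collected in 2 mL of cold saline (n = 7, 6 and 8 respectively; unpaired t test). Survival was recorded for up to 7 days.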

[13] = tested on: BMDM; experiment: Increase of CCL2 protein level in mouse BMDM at 20 ug/ml after 18 hrs by ELISA; format: functional; in short: as §2
[14] = tested on: Mus musculus; experiment: Stimulation of innate immune response in Kunming mouse assessed as protection against CLP-induced mortality by measuring survival rate at 10 mg/kg, ip administered 12 hrs before bacterial infection measured up to 7 days; format: functional; conditions: route intraperitoneal
[15] = tested on: Mus musculus; experiment: Stimulation of innate immune response in Kunming mouse infected with Pseudomonas aeruginosa ATCC 27853 assessed as reduction of bacterial burden in peritoneal lavage by measuring survival rate at 10 mg/kg, ip administered 5 hrs before bacterial infection measured up to 7 days; format: functional, organism-based; parameters: dose 10 mg/kg; in short: as §3
[16] = Increase of CXCL2 production in mouse BMDM after 6 hrs by ELISA in presence of JNK inhibitor SP600125; format: functional
[17] = Induction of IL-10 mRNA up-regulation in mouse BMDM at 20 ug/ml after 3 hrs by qRT-PCR analysis relative to control; format: functional; in short: as §1

CC[C@H](C)[C@H](NC(=O)[C@@H](NC(=O)[C@H](CCCNC(=N)N)NC(=O)[C@@H]1CCCN1C(=O)[C@H](CCCCN)NC(=O)[C@H](CCCCN)NC(=O)[C@H](Cc1ccccc1)NC(=O)[C@H](Cc1ccccc1)NC(=O)[C@H](CCCCN)NC(=O)[C@H](CCCCN)NC(=O)[C@H](C)NC(=O)[C@H](CCCNC(=N)N)NC(=O)[C@H](CCCCN)NC(=O)[C@H](CCCCN)NC(=O)[C@@H](NC(=O)[C@H](CO)NC(=O)[C@H](CC(N)=O)NC(=O)[C@H](CCCCN)NC(=O)[C@H](CC(C)C)NC(=O)[C@H](CCCCN)NC(=O)[C@H](CCCCN)NC(=O)[C@H](Cc1ccccc1)NC(=O)[C@H](Cc1ccccc1)NC(=O)[C@@H](N)CCCCN)C(C)C)C(C)C)C(=O)NCC(=O)N[C@H](C(=O)N[C@@H](CO)C(=O)N[C@H](C(=O)N1CCC[C@H]1C(=O)N[C@@H](Cc1ccccc1)C(=O)O)[C@@H](C)CC)C(C)C (H-KFFKKLKNSVKKRAKKFFKKPRVIGVSIPF-OH)
inhibition [1]: inactive | inhibition [2]: Active | fold change (FC) [3]: 51 | survival at 10 mg/kg [4]: 95% | inhibition [5]: Active | Activity [6]: 232 pg/mL | Activity [7]: Active | fold change (FC) [8]: 2.5 | Activity [9]: inactive | Activity [10]: Active | Activity [11]: Active | Activity [12]: Active | Activity [13]: Active | survival at 10 mg/kg [14]: 70% | Activity [15]: Active | Activity [16]: 952 pg/mL | fold change (FC) [17]: 5
